Broadly, the EC50 is the concentration giving half of the maximal effect. Low values mean a more potent agent, high ones a less potent agent. The term IC50 denotes the concentration that gives 50% inhibition.

This passage reports EC50, IC50 and Max stimulation results from ChEMBL document CHEMBL1136477, “beta-alanine dipeptides as MC4R agonists” (Bioorg Med Chem Lett, 2003).

Assay [1] concerns the target T1, Melanocortin receptor 4 (Homo sapiens, UniProt P32245). As to the kind of experiment: Stimulation of adenylate cyclase in HEK293 cells expressing the human MC4R receptor was determined by measuring cAMP accumulation using the RPA559 SPA assay. The format is functional, cell-based. The essentials: (§1)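 HEK293 cells stably expressing human MC4R (MEM, G418, 10% heat-inactivated FBS) seeded 5×10^4 cells/well overnight. Then 10 min at 37 °C with 0.1 mM IBMX and increasing compound (1% DMSO final). After lysis, cAMP read by SPA kit. EC50 by non-linear regression. Intrinsic activity is % of NDP-a-MSH maximum. Run twice or three times in duplicate.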
Background: Cyclic AMP is a second messenger, typically raised through Gs and lowered through Gi signalling.

The target in assay [2] is T1, Melanocortin receptor 4. As to the kind of experiment: Binding activity was measured using membranes of Hi5 cells expressing the human MC4R receptors. The assay is classed as cell membranes, BTI-TN-5B1-4.
Assay [3] can be described thus: Intrinsic activity was expressed as percent of maximal activity achieved by NDP-alpha-MSH. The assay is classed as functional. The essentials: as §1

T1 sequence (P32245 whole entry): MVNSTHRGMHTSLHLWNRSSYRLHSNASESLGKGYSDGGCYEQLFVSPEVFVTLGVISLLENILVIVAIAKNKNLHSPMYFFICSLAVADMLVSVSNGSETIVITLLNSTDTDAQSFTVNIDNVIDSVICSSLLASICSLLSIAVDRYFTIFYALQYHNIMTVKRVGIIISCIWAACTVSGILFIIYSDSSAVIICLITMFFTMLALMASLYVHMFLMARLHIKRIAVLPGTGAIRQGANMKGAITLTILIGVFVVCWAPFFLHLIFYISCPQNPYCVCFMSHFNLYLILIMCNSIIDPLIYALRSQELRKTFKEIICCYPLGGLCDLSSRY

Turning to `CNCCC(=O)N[C@H](Cc1ccc(Cl)cc1)C(=O)N1CCC(Cn2cncn2)(C2CCCCC2)CC1`, the EC50 in assay [1] is 70 nM. The IC50 in assay [2] worked out at 10 nM. The molecule also had a Max stimulation in assay [3] of 98%. Molecule `CC(=O)NCCC(=O)N[C@H](Cc1ccc(Cl)cc1)C(=O)N1CCC(Cn2cncn2)(C2CCCCC2)CC1` registered an IC50 in assay [2] of 12 nM. On the same count and under the same terms, under `O=C(CCNC(=O)c1ccccc1)N[C@H](Cc1ccc(Cl)cc1)C(=O)N1CCC(Cn2cncn2)(C2CCCCC2)CC1` stands 90 nM. The same measure, in the same setting: under `O=C(CCNC(=O)C(F)(F)F)N[C@H](Cc1ccc(Cl)cc1)C(=O)N1CCC(Cn2cncn2)(C2CCCCC2)CC1` stands 180 nM; under `O=C(N[C@H](Cc1ccc(Cl)cc1)C(=O)N1CCC(Cn2cncn2)(C2CCCCC2)CC1)[C@H]1CCCNC1`, 9 nM. Regarding `O=C(N[C@H](Cc1ccc(Cl)cc1)C(=O)N1CCC(Cn2cncn2)(C2CCCCC2)CC1)[C@H]1Cc2ccccc2CN1`, the Max stimulation in assay [3] is 99%. Take `O=C(CCN(Cc1ccccc1)Cc1ccccc1)N[C@H](Cc1ccc(Cl)cc1)C(=O)N1CCC(Cn2cncn2)(C2CCCCC2)CC1`: the IC50 in assay [2] was found to be 110 nM. Same read-out and setting: in the case of `CC(C)(CN)C(=O)N[C@H](Cc1ccc(Cl)cc1)C(=O)N1CCC(Cn2cncn2)(C2CCCCC2)CC1` it was 30 nM.

For `CN(C)CCC(=O)N[C@H](Cc1ccc(Cl)cc1)C(=O)N1CCC(Cn2cncn2)(C2CCCCC2)CC1`, in assay [1], the EC50 came to 40 nM. Also, the IC50 in assay [2] is 10 nM. The Max stimulation in assay [3] amounted to 98%.

As to `O=C(N[C@H](Cc1ccc(Cl)cc1)C(=O)N1CCC(Cn2cncn2)(C2CCCCC2)CC1)C1CNC1`, the IC50 in assay [2] is 16 nM.

`CC(C)(N)CC(=O)N[C@H](Cc1ccc(Cl)cc1)C(=O)N1CCC(Cn2cncn2)(C2CCCCC2)CC1` displayed an IC50 in assay [2] of 18 nM.

In assay [2], `O=C(C[C@@H]1CCCN1)N[C@H](Cc1ccc(Cl)cc1)C(=O)N1CCC(Cn2cncn2)(C2CCCCC2)CC1` yielded an IC50 of 22 nM. Molecule `O=C(CCNCc1ccccc1)N[C@H](Cc1ccc(Cl)cc1)C(=O)N1CCC(Cn2cncn2)(C2CCCCC2)CC1` returned an IC50 in assay [2] of 14 nM. The same measure, in the same setting: under `O=C(N[C@H](Cc1ccc(Cl)cc1)C(=O)N1CCC(Cn2cncn2)(C2CCCCC2)CC1)[C@@H]1CCCNC1` stands 12 nM. The same measure, in the same setting: under `O=C(CCNC(=O)[C@H]1CCCNC1)N[C@H](Cc1ccc(Cl)cc1)C(=O)N1CCC(Cn2cncn2)(C2CCCCC2)CC1` stands 22 nM. As to `COCC(=O)NCCC(=O)N[C@H](Cc1ccc(Cl)cc1)C(=O)N1CCC(Cn2cncn2)(C2CCCCC2)CC1`, in assay [2], the IC50 was determined as 21 nM. On the same count and under the same terms, under `O=C(CCN1CCCCC1)NCCC(=O)N[C@H](Cc1ccc(Cl)cc1)C(=O)N1CCC(Cn2cncn2)(C2CCCCC2)CC1` stands 12 nM. In assay [1], `NCCC(=O)N[C@H](Cc1ccc(Cl)cc1)C(=O)N1CCC(Cn2cncn2)(C2CCCCC2)CC1` displayed an EC50 of 170 nM. The IC50 in assay [2] was 16 nM. Besides, in assay [3], the Max stimulation is 92%. In turn, `O=C(CCNC(=O)[C@@H]1CCCNC1)N[C@H](Cc1ccc(Cl)cc1)C(=O)N1CCC(Cn2cncn2)(C2CCCCC2)CC1` displayed an IC50 in assay [2] of 25 nM. Same read-out and setting: under `CN(C)CCC(=O)NCCC(=O)N[C@H](Cc1ccc(Cl)cc1)C(=O)N1CCC(Cn2cncn2)(C2CCCCC2)CC1` stands 11 nM.
